From the EternaBench riboswitch data

Assays:
MS2 coat protein [1] = assay: apparent Kd, MS2 coat protein; higher = weaker binding; RNA-MaP array
How it was run: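 In Tris-HCl pH 7.5 buffer with KCl, MgCl2, BSA, DTT, tRNA and Tween20, with or without input ligand, fluorescently labeled MS2 coat protein at 1.5 nM to 3 μM was incubated at room temperature with designed RNAs. The RNAs had been transcribed on an Illumina sequencing chip from sequenced DNA templates, and incubation ran 0.8–1.5 h at the lowest to 10–20 min at the highest concentrations. Apparent Kd is the median of binding-curve fits for individual clusters. Designs measured on fewer than 10 clusters were excluded.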

MS2 coat protein [2] = assay: apparent Kd, MS2 coat protein; higher = weaker binding; RNA-MaP array; FMN 200 µM where present
How it was run: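 SNAP-549-labelled MS2 coat protein, doubled from 0.7 or 1.5 nM to 3 µM, was titrated over designs transcribed by stalled E. coli RNA polymerase on Illumina sequencing-chip clusters. Titrations were run without and then with constant ligand in 100 mM Tris-HCl pH 7.5, 80 mM KCl, 4 mM MgCl2, BSA, DTT, yeast tRNA and Tween-20. The apparent Kd is the median of filtered per-cluster fits to green signal normalised to red-channel RNA signal and control-cluster median Fmax.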

[3] = designed as: OFF switch for flavin mononucleotide, no ligand
[4] = ligand present: flavin mononucleotide, designed as: OFF switch for flavin mononucleotide
[5] = designed as: ON switch for flavin mononucleotide, no ligand
[6] = ligand present: flavin mononucleotide, designed as: ON switch for flavin mononucleotide

| Sequence | apparent Kd (MS2 coat protein [2]; [3]) [nM] | apparent Kd (MS2 coat protein [2]; [4]) [nM] | also measured |
| --- | --- | --- | --- |
| AUAAACCUAGGAUAUACCAGGACGAUUCAACAAGAAAACGAACAUGAGGAUCACCCAUGUAGAAGGAGGGAAAG | – | – | apparent Kd (MS2 coat protein [1]; [3]): 20.5 nM; apparent Kd (MS2 coat protein [1]; [4]): 25.3 nM |
| AUAAUCCCUGUUCAGAGACAUGAGGAUCACCCAUGUUUAACGAGAAGGUGAGUGCGACGGCGUCUCAAGGAUAUCGACGUGACC | – | – | apparent Kd (MS2 coat protein [1]; [3]): 9.05 nM; apparent Kd (MS2 coat protein [1]; [4]): 10.4 nM |
| AUACGUGCAGGAUAUUAUUCGAGCCACAUGAGGAUCACCCAUGUUAAUUCUUCAUGUAUCUAAGAAGGGCAGUGAA | – | – | apparent Kd (MS2 coat protein [1]; [3]): 9.07 nM; apparent Kd (MS2 coat protein [1]; [4]): 9.67 nM |
| AUCGAUUUUAUAGGAUAUCGCACAUGAGGAUCACCCAUGUGCCCGACAGACUUAAAGCUCAAUCGCGAGAAGGAUAGAACAGGG | – | – | apparent Kd (MS2 coat protein [1]; [3]): 8.63 nM; apparent Kd (MS2 coat protein [1]; [4]): 8.02 nM |
| AUGUAACGUGAGAAGGUGUUGAAAUAAGUUCCAUAAAUCUUACAUGAGGAUCACCCAUGUUUAUACAAGGAUAUCAUUAAUUAU | – | – | apparent Kd (MS2 coat protein [1]; [5]): 16.8 nM; apparent Kd (MS2 coat protein [1]; [6]): 12.9 nM |
| AUUAACAUGAGGAUCACCCAUGUGGCCCACCGAGGACCGGUACGGCCGCCACUCGUCGGAAAGGCUAAAUUUAUGAAGUCCAAAA | – | – | apparent Kd (MS2 coat protein [1]; designed as: ON switch for tryptophan, no ligand): 18.7 nM; apparent Kd (MS2 coat protein [1]; ligand present: tryptophan, designed as: ON switch for tryptophan): 16.1 nM |
| AUUAACUCAGCAGGAUAUCUCAGCGGACGUUGCAGAGAAGGGCUAUGCCUAUGUAGGCAACUCACAUGAGGAUCACCCAUGUAA | – | – | apparent Kd (MS2 coat protein [1]; [5]): 38.8 nM; apparent Kd (MS2 coat protein [1]; [6]): 19.1 nM |
| AUUAGCAAGUCAUAGGAUAUGAAGCCACUUACAUGAGGAUCACCCAUGUAAUUCCGGGUCCCGCCUCAGAAGGAUGACGUAAUAGG | – | – | apparent Kd (MS2 coat protein [1]; [5]): 17.1 nM; apparent Kd (MS2 coat protein [1]; [6]): 7.12 nM |
| UUUGUUUAGGUAGGAUAUACUUUUAAUUUCUCUUUCCUUACAUGAGGAUCACCCAUGUUUACAUUGUAGAAGGACCACUUUGUU | 21.8 | 19.8 | – |
| UUUGUUUUGCAAGGAUAUGUUUAAUUUUAGUUUCCUUACACAUGAGGAUCACCCAUGUUAUACUUACAGAAGGUGCGUAAUUUU | 126 | 94 | – |
| UUUUAACUACAAUUACAUGAGGAUCACCCAUGUUUUGGGAUGCAGGAUAUGUGGUAUAUUAAUUAACAGAAGGGCAAUAAUUAA | – | – | apparent Kd (MS2 coat protein [2]; [5]): 57.6 nM; apparent Kd (MS2 coat protein [2]; [6]): 46.4 nM |
| UUUUAGGGAGGAUAUACAUUUUUUUUAUUAUCCUCAUUAUUACAUGAGGAUCACCCAUGUAGAAGGCCCAUUUU | 60.7 | 146 | – |
| UUUUAGUCAGGAUAUACAUUUUUUUAUUUAUUUAUAAUAUUACAUGAGGAUCACCCAUGUAGAAGGGACAUUUU | 31.8 | 26.5 | – |
| UUUUAGUGAGGAUAUGUGGCUUCGAUCGUGAGAUCGAGGCUACAGAAGGCACAUGAGGAUCACCCAUGUUCCUC | 38.3 | 597 | – |
| UUUUCCGGGCAGAAGGGUCCUCACAUGAGGAUCACCCAUGUAAACGCGGAUAGGAUAUGCCACUGGGCUCGAUAAGAGUGGUUC | – | – | apparent Kd (MS2 coat protein [2]; [5]): 409 nM; apparent Kd (MS2 coat protein [2]; [6]): 160 nM |
| UUUUUACAUGAGGAUCACCCAUGUCAGGAUAUCGUUAUAUUUUAUUAUUUUAUUUUUUCGAGAAGGGACUAUUA | 90.3 | 58.6 | – |
| UUUUUACGAGGAUAUCGUUUUUUUCACAUGAGGAUCACCCAUGUUGUUUAUGUUGCGUUGCGAGAAGGCGUUUGUU | 27.4 | 22.8 | – |
| UUUUUACGAGGAUAUCGUUUUUUUCACAUGAGGAUCACCCAUGUUGUUUAUGUUUCGUUGCGAGAAGGCGUUUGUU | 27.3 | 21.3 | – |
| UUUUUAUUUGCAGGAUAUUGUAUUUUAUUACUUCAAGAAGGGCAUUACAUGAGGAUCACCCAUGUCUUCCUAUGGUUAACUAGU | 12.3 | 12 | – |
| UUUUUGUCAGGAUAUCGUUAAUUUAAUUGUUUGUAUUAGUUCGAGAAGGGACAUGAGGAUCACCCAUGUAUUUU | 41.1 | 103 | – |
| UUUUUGUCAGGAUAUCUAAUCUAGAUGUUCGCAUCUAGAUUAGAGAAGGGACAUGAGGAUCACCCAUGUAGUUU | 61.9 | 253 | – |
| UUUUUGUGAGGAUAUCAGUAGUAAAAAAAUAAAAUUACUACUGAGAAGGCACAUGAGGAUCACCCAUGUUUUUU | 41.7 | 96.5 | – |
| UUUUUGUGAGGAUAUCAGUAGUAGAACAAUAGUACUACUACUGAGAAGGCACAUGAGGAUCACCCAUGUUCCUU | 16 | 34.6 | – |
| UUUUUGUUCAAGAAGGAUGUUUUAGUUUAGAUCAUAGGAUAUUGAUAUAUUGUAGACUCAUGUAACAUGAGGAUCACCCAUGUA | – | – | apparent Kd (MS2 coat protein [2]; [5]): 101 nM; apparent Kd (MS2 coat protein [2]; [6]): 65.4 nM |
| UUUUUUGUUGUGAGGAUAUCGUAUUUUUUUUGUUACGAGAAGGCACAUGAGGAUCACCCAUGUUUCUUGAUGUU | 13.6 | 28.6 | – |
| UUUUUUGUUGUGAGGAUAUCGUUGUGGAUGUGGAUCGAGAAGGCACAUGAGGAUCACCCAUGUUUGUUGUGGUU | 102 | 158 | – |
